This is an account of results in paper PMC10329955 (Advances in Therapy, 2023).

For data set [1] the following is noted: global and Japanese patient populations, single and multiple doses; cited from earlier work.
The subject of data set [2] is Chinese patients with type 2 diabetes. As to the kind of experiment: Safety and tolerability. In kind it is in vivo, human. The following applies: during the study. The gist of the method:
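Adults aged 20–70 with T2D and BMI ≥ 23.0 kg/m2 received once-weekly SC test compound or placebo, followed by 4 weeks of follow-up. AEs were recorded on an electronic CRF with investigator-assessed relatedness. TEAEs were events arising or worsening after treatment start. Also collected: laboratory values, vital signs, ECG, injection-site reactions and hypoglycaemia (glucose ≤ 70.0 mg/dL, graded per International Hypoglycaemia Study Group). All enrolled patients were included.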

Data set [3] has the same test system. As to the kind of experiment: Pharmacodynamics: change from baseline in HbA1c, FPG, 7-point SMBG, meal intake. In kind it is in vivo, human. The following applies: both tirzepatide groups; not apparent in placebo.
The test system is the same in data set [4]. As to the kind of experiment: Immunogenicity: anti-drug antibodies. Format: in vivo, human. The procedure, abridged: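 Randomised 5:1, double-blind, placebo-controlled. Test compound or placebo given once weekly SC, starting at 2.5 mg and rising 2.5 mg every 4 weeks to 10.0 or 15.0 mg. Frequency and percentage of patients with pre-existing and treatment-emergent ADAs were recorded. Treatment-induced meant a titer twofold/1-dilution above the minimum required dilution with no baseline ADA. Treatment-boosted meant a fourfold/2-dilution titer rise over a positive baseline.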

The nature of data set [5]: Tirzepatide plasma pharmacokinetics after multiple SC doses. In kind it is in vivo, human. The note with it: Chinese patients with T2D, QW SC 2.5–15.0 mg. The procedure, abridged: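 Plasma test compound concentrations were measured after once-weekly SC doses escalated from 2.5 mg by 2.5 mg every 4 weeks, to 10.0 mg or 15.0 mg. Cmax, AUC, Tmax and T½ were derived. T½ was calculated over periods both shorter and longer than the resulting T½. Patients with ≥1 dose and evaluable data were analysed.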

[6] abbreviates: all 20 patients treated with tirzepatide, treatment-induced.

Entries after “also recorded” stand apart in the source; their conditions may differ.

`CC[C@H](C)[C@H](NC(=O)[C@H](CC(C)C)NC(=O)[C@H](Cc1c[nH]c2ccccc12)NC(=O)[C@H](CCC(N)=O)NC(=O)[C@@H](NC(=O)[C@H](Cc1ccccc1)NC(=O)[C@H](C)NC(=O)[C@H](CCCCNC(=O)COCCOCCNC(=O)COCCOCCNC(=O)CC[C@H](NC(=O)CCCCCCCCCCCCCCCCCCC(=O)O)C(=O)O)NC(=O)[C@H](CCC(N)=O)NC(=O)[C@H](C)NC(=O)[C@@H](NC(=O)[C@H](CCCCN)NC(=O)[C@H](CC(=O)O)NC(=O)[C@H](CC(C)C)NC(=O)C(C)(C)NC(=O)[C@@H](NC(=O)[C@H](CO)NC(=O)[C@H](Cc1ccc(O)cc1)NC(=O)[C@H](CC(=O)O)NC(=O)[C@H](CO)NC(=O)[C@@H](NC(=O)[C@H](Cc1ccccc1)NC(=O)[C@@H](NC(=O)CNC(=O)[C@H](CCC(=O)O)NC(=O)C(C)(C)NC(=O)[C@@H](N)Cc1ccc(O)cc1)[C@@H](C)O)[C@@H](C)O)[C@@H](C)CC)[C@@H](C)CC)C(C)C)C(=O)N[C@@H](C)C(=O)NCC(=O)NCC(=O)N1CCC[C@H]1C(=O)N[C@@H](CO)C(=O)N[C@@H](CO)C(=O)NCC(=O)N[C@@H](C)C(=O)N1CCC[C@H]1C(=O)N1CCC[C@H]1C(=O)N1CCC[C@H]1C(=O)N[C@@H](CO)C(N)=O` [Tirzepatide, tirzepatide]: the “median Tmax range” value in data set [1] was 24 to 48 h. Also, the “deaths or SAEs in patients receiving tirzepatide” value in data set [2] (both tirzepatide groups) is reported as “no serious adverse events reported; also recorded: No deaths or SAEs occurred”. Besides, the “changes in vital signs measurements” value in data set [2] is listed as “No clinically meaningful changes”. Further, the “meal intake between baseline and end of study” value in data set [3] is given as “trend towards a decrease”. Moreover, the entries for the “ADA-positive patients post-baseline, number” value in data set [4] (2.5–10.0 mg group), in data set [4] (2.5–15.0 mg group) and in data set [4] (setting [6]) were “five”, “three” and “Eight”, respectively. In addition, in data set [4] (setting [6]), the “ADA-positive patients post-baseline, percentage” value was found to be 40%. Moreover, in data set [4] (baseline), the ADAs at baseline result was “No ADAs were detected”. The “impact of ADA-positive status on safety, PK and PD” value in data set [4] (in vivo) is “no apparent impact”. Moreover, in data set [5], the “T½, range of values across weeks and cohorts” value is given as 124 to 145 h.
